Columns and labels:
[1] = test system: Human immunodeficiency virus 1; experiment: Concentration required to achieve 50% protection of CEM-SS cells against the cytopathic effect of HIV-1.; format: functional, organism-based; settings: Human immunodeficiency virus 1, CEM-SS
CEM-SS [2] = experiment: Cytotoxic concentration required to reduce the viability of mock infected CEM-SS cells by 50%.; format: functional; settings: Homo sapiens
[3] = (§1) Selectivity Index measured as ratio of CC50 to that of EC50.; format: functional, CCRF-CEM
CEM-SS [4] = experiment: Cytotoxic concentration required to reduce the viability of mock infected CEM-SS by 50%.; format: functional; settings: Homo sapiens
[5] = Cytotoxic concentration for inhibition of HIV-1 replication in human peripheral Blood mononuclear cells.(PBMCs); format: functional
[6] = Selectivity Index measured as ratio of CC50 to that of EC50 in PBMCs; format: functional
How it was run: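 HIV-1 (HTLV-IIIB) in PHA-stimulated PBMCs from healthy seronegative donors. Cells were infected at MOI 0.01 for 2 h, washed, then grown with compound in RPMI 1640 with IL-2 and 10% FBS at 37 °C. Cultures were split 1:2 with fresh compound on days 4 and 8. p24 was read by ELISA on day 12. Cytotoxicity was measured by [3H]thymidine incorporation. SI = CC50/EC50, means of two independent experiments in duplicate.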

[7] = Effective concentration for inhibition of HIV-1 replication in human peripheral Blood mononuclear cells.(PBMCs); format: functional
How it was run: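 PBMCs from healthy seronegative donors were isolated on Ficoll-Hypaque and stimulated 24 h with PHA (10 μg/mL). Cells at 1×10^6 cells/mL were infected with HIV-1 HTLV-IIIB at MOI 0.01, with 2-h adsorption followed by three washes. Culture was in RPMI 1640 with IL-2 (2 U/mL) and 10% FBS with compound at 37 °C, split 1:2 with fresh drug on days 4 and 8. On day 12, supernatant p24 was measured by ELISA in triplicate. […] Means of two independent experiments run in duplicate.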

CCRF-CEM [8] = experiment: Effective concentration for inhibition of […] replication in CEM cells.; format: functional, cell-based; settings: Homo sapiens
CCRF-CEM [9] = experiment: Cytotoxic concentration for inhibition of […] replication in CEM cells.; format: functional; settings: Homo sapiens
[10] = test system: Avian myeloblastosis virus; experiment: Inhibitory effect on recombinant AMV reverse transcriptase; format: functional
How it was run: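 Recombinant RT (0.05 unit of HIV-1, AMV or Mo-MuLV) in 50 mM Tris-HCl pH 7.8, 50 mM KCl, 30 mM MgCl2, 1 mM DTT and 0.01% Triton X-100. Template poly r(A)d(T)12-18 (5.0 μg) with 0.5 μCi [3H]dTTP. Compound added in DMSO (final below 1%), 1 h at 37 °C. Reaction stopped with cold 20% TCA and precipitate counted. […] Means of at least three independent experiments run in duplicate.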

[11] = test system: Avian myeloblastosis virus; experiment: Inhibitory effect on recombinant AMV reverse transcriptase (Avian Myeloblastosis Virus, AMV); format: functional
How it was run: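 Recombinant RT (0.05 unit each of HIV-1, AMV or Mo-MuLV enzyme) in 50 mM Tris-HCl pH 7.8, 50 mM KCl, 30 mM MgCl2, 1 mM DTT, 0.01% Triton X-100, with poly r(A)d(T)12-18 template and [3H]dTTP. Compounds added from DMSO (final below 1%), 1 h at 37 °C. Stopped with cold 20% TCA; precipitate counted.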

CEM-V [12] = experiment: Cytotoxic concentration required to reduce the viability of mock-infected CEM-V cells by 50%; format: functional; settings: Homo sapiens
CEM-V [13] = experiment: Inhibition of HIV-1 replication in CEM-V cells; format: functional, cell-based; settings: Homo sapiens
[14] = as §1; format: functional

Row | Structure (SMILES) | EC50 [1] [µM] | CC50 (CEM-SS [2]) [µM] | Selectivity index [3] | also measured
1 | Cc1cc(C)cc(Sc2c(C3CC3)c(=O)[nH]c(=O)n2OCCCO)c1 | 15.1 | 128 | 8.5 | 
2 | Cc1cc(C)cc(Sc2c(C)c(=O)[nH]c(=O)n2OCCc2ccccc2)c1 | 3.08 |  | >39 | CC50 (CEM-SS [4]): > 121 µM
3 | Cc1cn([C@H]2C[C@H](N=[N+]=[N-])[C@@H](CO)O2)c(=O)[nH]c1=O [ZIDOVUDINE] | 0.0045 | > 1 | >220 | CC50 [5]: 149 µM; Selectivity index [6]: 16556; EC50 [7]: 0.009 µM
4 | CCCOn1c(Sc2cc(C)cc(C)c2)c(CCC)c(=O)[nH]c1=O | 2.57 | 45 | 18 | 
5 | CCCOn1c(Sc2cc(C)cc(C)c2)c(C2CC2)c(=O)[nH]c1=O | 6.12 | 30 | 4.9 | 
6 | CCCc1c(Sc2cc(C)cc(C)c2)n(OCc2ccccc2)c(=O)[nH]c1=O | 10.3 | 114 | 11 | 
7 | Cc1cc(C)cc(Sc2c(C(C)C)c(=O)[nH]c(=O)n2OCCOc2ccccc2)c1 | 0.46 | 16 | 35 | 
8 | CC(C)c1c(Sc2ccccc2)n(OCCCO)c(=O)[nH]c1=O | 19 | 170 | 8.9 | 
9 | Cc1cc(C)cc(Sc2c(C)c(=O)[nH]c(=O)n2OCc2ccccc2)c1 | 10.1 | > 200 | >20 | 
10 | Cc1c(Sc2ccccc2)n(COCCO)c(=O)[nH]c1=O [HEPT] |  |  | 48 | EC50 (CCRF-CEM [8]): 8.3 µM; CC50 (CCRF-CEM [9]): 400 µM
11 | COCCOn1c(Sc2cc(C)cc(C)c2)c(C(C)C)c(=O)[nH]c1=O | 0.43 | 96 | 223 | 
12 | CCCOn1c(Sc2cc(C)cc(C)c2)c(C)c(=O)[nH]c1=O | 0.93 | 64 | 69 | 
13 | CCCCOn1c(Sc2cc(C)cc(C)c2)c(CC)c(=O)[nH]c1=O | 0.97 | 40 | 41 | 
14 | CCc1c(Sc2cc(C)cc(C)c2)n(OCCOC)c(=O)[nH]c1=O | 1.97 | 136 | 69 | 
15 | CCCOn1c(Sc2cc(C)cc(C)c2)c(C(C)C)c(=O)[nH]c1=O | 0.064 |  |  | IC50 [10]: > 100 µM; CC50 (CEM-SS [4]): 33 µM; CC50 [5]: 70 µM; EC50 [7]: 0.15 µM
16 | Cc1cc(C)cc(Sc2c(C3CC3)c(=O)[nH]c(=O)n2OCCc2ccccc2)c1 | 6.03 | 43 | 7.1 | 
17 | Cc1cc(C)cc(Sc2c(C(C)C)c(=O)[nH]c(=O)n2OCCCO)c1 | 0.19 | 75 | 395 | 
18 | CCCCOn1c(Sc2cc(C)cc(C)c2)c(C(C)C)c(=O)[nH]c1=O | 0.42 | 30 | 71 | 
19 | Cc1cc(C)cc(Sc2c(C(C)C)c(=O)[nH]c(=O)n2OCc2ccccc2)c1 | 8.45 | 24 | 2.8 | 
20 | CCc1c(Sc2cc(C)cc(C)c2)n(OCCCO)c(=O)[nH]c1=O | 0.54 | 123 | 228 | 
21 | Nc1ccn([C@H]2CC[C@@H](CO)O2)c(=O)n1 [ZALCITABINE] | 0.19 | > 10 | >53 | 

Row | Structure (SMILES) | EC50 [1] [µM] | CC50 (CEM-SS [2]) [µM] | Selectivity index [3] | also measured
22 | CCCOn1c(Sc2cccc(F)c2)c(C(C)C)c(=O)[nH]c1=O | 1.9 | 72 | 38 | 
23 | CCCc1c(Sc2cc(C)cc(C)c2)n(OCCCO)c(=O)[nH]c1=O | 8.22 | 107 | 13 | 
24 | Cc1cc(C)cc(Sc2c(C3CC3)c(=O)[nH]c(=O)n2OCc2ccccc2)c1 | 15.9 | > 200 | >13 | 
25 | Cc1cccc(CCOn2c(Sc3cc(C)cc(C)c3)c(C(C)C)c(=O)[nH]c2=O)c1 | 0.84 | 13 | 15 | 
26 | CC(C)c1c(Sc2cc(F)cc(F)c2)n(OCCCO)c(=O)[nH]c1=O | 7.52 | 150 | 20 | 
27 | Cc1cccc(Sc2c(C(C)C)c(=O)[nH]c(=O)n2OCCCO)c1 | 4.7 | 118 | 28 | 
28 | O=C(O)P(=O)(O)O [FOSCARNET SODIUM] |  |  |  | IC50 [11]: 9.31 µM
29 | CC(C)c1c(Sc2cccc(F)c2)n(OCCCO)c(=O)[nH]c1=O |  | 3.4 |  | 
30 | CCc1c(Sc2cc(C)cc(C)c2)n(OCc2ccccc2)c(=O)[nH]c1=O | 5.77 | > 200 | >35 | 
31 | Cc1cc(C)cc(Sc2c(C)c(=O)[nH]c(=O)n2OCCCO)c1 | 5.55 | 140 | 25 | 
32 | CCCOn1c(Sc2ccc(C)cc2)c(C(C)C)c(=O)[nH]c1=O |  |  |  | CC50 (CEM-SS [4]): 69 µM
33 | Cc1cc(C)cc(Sc2c(C(C)C)c(=O)[nH]c(=O)n2OCCc2ccccc2)c1 | 0.49 | 15 | 31 | 
34 | CCCOn1c(Sc2ccccc2C)c(C(C)C)c(=O)[nH]c1=O | 13.9 | 41 | 2.9 | 
35 | CCCOn1c(Sc2cc(C)cc(C)c2)c(CC)c(=O)[nH]c1=O | 0.35 | 54 | 154 | 
36 | O=c1[nH]cnc2c1ncn2[C@H]1CC[C@@H](CO)O1 [DIDANOSINE] |  |  |  | CC50 (CEM-V [12]): > 10 µM; EC50 (CEM-V [13]): 2.8 µM; Selectivity index [14]: > 3.6
37 | CCCOn1c(Sc2cccc(C)c2)c(C(C)C)c(=O)[nH]c1=O | 0.98 | 40 | 41 | 
38 | CCc1c(Sc2cc(C)cc(C)c2)n(OCCc2ccccc2)c(=O)[nH]c1=O | 0.46 | 36 | 78 | 
39 | CCCOn1c(Sc2cc(F)cc(F)c2)c(C(C)C)c(=O)[nH]c1=O | 2.39 | > 200 | >84 | 
40 | CCCOn1c(Sc2ccccc2)c(C(C)C)c(=O)[nH]c1=O | 6.75 | 75 | 11 | 
41 | CCCc1c(Sc2cc(C)cc(C)c2)n(OCCc2ccccc2)c(=O)[nH]c1=O | 0.7 | 29 | 41 | 
